test system: not listed separately; assay: Concentration required to cause 50% death of uninfected MT-4 cells.; assay type: ADME, cell-based, MT4; conditions: human

| SMILES | CC50 |
| --- | --- |
| CC(C)CN(C[C@H](O)[C@@H](NC(=O)O[C@@H]1CCOC1)Sc1ccccc1)S(=O)(=O)c1ccc(N)cc1 | > 50 µM |
| CC(C)CN(C[C@@H](O)[C@@H](NC(=O)O[C@@H]1CCOC1)Sc1ccccc1)S(=O)(=O)c1ccc(N)cc1 | > 50 µM |
| CC(C)CN(C[C@@H](O)[C@H](NC(=O)O[C@@H]1CCOC1)Sc1ccccc1)S(=O)(=O)c1ccc(N)cc1 | > 50 µM |
| CC(C)CN(C[C@@H](O)[C@H](Cc1ccccc1)NC(=O)O[C@H]1CCOC1)S(=O)(=O)c1ccc(N)cc1 | > 50 µM |
| CC(C)CN(C[C@H](O)[C@H](NC(=O)O[C@@H]1CCOC1)Sc1ccccc1)S(=O)(=O)c1ccc(N)cc1 | > 50 µM |
| CC(C)CN(CC(O)C(NC(=O)O[C@H]1CCOC1)Sc1ccccc1)S(=O)(=O)c1ccc(N)cc1 (some centres not stated) | > 50 µM |

test system: MT4; assay: Concentration required to inhibit syncytia formation by 50% on MT-4 cells.; assay type: functional, cell-based; conditions: Homo sapiens
In short: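 HIV-infected MT4 cell cultures were scored by observing the virus's fusogenic effect, that is, syncytium formation. EC50 is the concentration that halves syncytium formation, and compounds were tested up to 50 µM.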

| SMILES | EC50 |
| --- | --- |
| CC(C)CN(C[C@H](O)[C@@H](NC(=O)O[C@@H]1CCOC1)Sc1ccccc1)S(=O)(=O)c1ccc(N)cc1 | > 50 µM |
| CC(C)CN(C[C@@H](O)[C@@H](NC(=O)O[C@@H]1CCOC1)Sc1ccccc1)S(=O)(=O)c1ccc(N)cc1 | > 50 µM |
| CC(C)CN(C[C@@H](O)[C@H](NC(=O)O[C@@H]1CCOC1)Sc1ccccc1)S(=O)(=O)c1ccc(N)cc1 | > 50 µM |
| CC(C)CN(C[C@@H](O)[C@H](Cc1ccccc1)NC(=O)O[C@H]1CCOC1)S(=O)(=O)c1ccc(N)cc1 | 0.01 µM |
| CC(C)CN(C[C@H](O)[C@H](NC(=O)O[C@@H]1CCOC1)Sc1ccccc1)S(=O)(=O)c1ccc(N)cc1 | > 50 µM |
| CC(C)CN(CC(O)C(NC(=O)O[C@H]1CCOC1)Sc1ccccc1)S(=O)(=O)c1ccc(N)cc1 (some centres not stated) | 50 µM |

molecular target: Human immunodeficiency virus type 1 protease (Human immunodeficiency virus 1, UniProt Q72874); assay: Concentration required to inhibit HIV-1 protease cleavage by 50%.; conditions: not given

| SMILES | IC50 |
| --- | --- |
| CC(C)CN(C[C@H](O)[C@@H](NC(=O)O[C@@H]1CCOC1)Sc1ccccc1)S(=O)(=O)c1ccc(N)cc1 | 12.5 µM |
| CC(C)CN(C[C@@H](O)[C@@H](NC(=O)O[C@@H]1CCOC1)Sc1ccccc1)S(=O)(=O)c1ccc(N)cc1 | 16.7 µM |
| CC(C)CN(C[C@@H](O)[C@H](NC(=O)O[C@@H]1CCOC1)Sc1ccccc1)S(=O)(=O)c1ccc(N)cc1 | 1.4 µM |
| CC(C)CN(C[C@H](O)[C@H](NC(=O)O[C@@H]1CCOC1)Sc1ccccc1)S(=O)(=O)c1ccc(N)cc1 | 11.6 µM |

test system: not listed separately; assay: Selectivity index, expressed as the ratio of CC50 and EC50; conditions: read-out: SI
In short: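 Ratio of CC50 to EC50 in HIV-infected MT4 cell cultures. The antiviral EC50 comes from inhibition of virus-induced syncytium formation (the fusogenic effect), scored by observing the cultures.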

| SMILES | selectivity ratio |
| --- | --- |
| CC(C)CN(CC(O)C(NC(=O)O[C@H]1CCOC1)Sc1ccccc1)S(=O)(=O)c1ccc(N)cc1 (some centres not stated) | > 1 |

Source: ChEMBL document CHEMBL1135521 (J Med Chem, 2002)
